Measurements from ChEMBL document CHEMBL3870315, “Design, synthesis and biological evaluation of novel cholesteryl ester transfer protein inhibitors bearing a cycloalkene scaffold” (Eur J Med Chem, 2016).
Active and inactive are the calls of the source. The calls are words filed in the database; no cut-off is given here.

Tests used:
[1] = molecular target: T1, Cholesteryl ester transfer protein (Homo sapiens, UniProt P11597); test: Inhibition of recombinant CETP (unknown origin) assessed as inhibition of BODIPY-labeled cholesteryl transfer to fluorescent substrate by fluorimetric assay
T1 sequence (P11597 whole entry): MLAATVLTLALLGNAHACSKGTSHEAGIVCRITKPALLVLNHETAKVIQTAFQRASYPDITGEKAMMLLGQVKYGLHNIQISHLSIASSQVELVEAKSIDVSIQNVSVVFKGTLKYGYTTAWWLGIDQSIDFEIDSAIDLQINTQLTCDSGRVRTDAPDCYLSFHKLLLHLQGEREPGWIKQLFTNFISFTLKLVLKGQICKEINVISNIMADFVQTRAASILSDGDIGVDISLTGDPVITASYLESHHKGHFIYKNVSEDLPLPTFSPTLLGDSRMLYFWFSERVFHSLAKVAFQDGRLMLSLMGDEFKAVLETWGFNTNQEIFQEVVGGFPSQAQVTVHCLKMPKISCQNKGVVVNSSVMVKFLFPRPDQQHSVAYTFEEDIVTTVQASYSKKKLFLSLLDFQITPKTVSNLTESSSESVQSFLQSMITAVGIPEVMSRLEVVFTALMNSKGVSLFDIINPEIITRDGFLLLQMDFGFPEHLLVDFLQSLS

Syrian golden hamster [2] = test: In vivo inhibition of CETP in po dosed high-fat fed syrian hamster model assessed as increase in plasma HDL-cholesterol level administered once daily for 5 days measured 2 hrs post last dose; format: functional, organism-based; details: Mesocricetus auratus
Procedure, shortened: (§1)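 Male Syrian golden hamsters, 8 weeks old and about 110–120 g, fed a diet with 10% lard oil and 3% cholesterol for 4 weeks, then randomized into four groups. Oral dosing once daily for 5 days in 10% ethanol/10% hydrogenated castor oil/80% water, with a vehicle control group. Animals were fasted 16 h before bleeding. Retro-orbital blood was taken at baseline and 2 h after the last dose. Plasma HDL-C was measured on a chemistry analyser and expressed as percent change. Mean ± SEM.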

[3] = Cmax in Sprague-Dawley rat at 50 mg/Kg, po; format: ADME; design: dose 50 mg/Kg, route oral; details: in vivo
Procedure, shortened: (§2)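 Four adult male Sprague-Dawley rats, fasted 16 h, given a single oral dose of 50 mg/kg suspended in 10% ethanol/10% hydrogenated castor oil/80% water. Heparinized blood was drawn at 0.5–36 h (15 time points) and centrifuged at 3000 rpm for 15 min. Plasma was stored at -70°C until analysis.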

[4] = Tmax in Sprague-Dawley rat at 50 mg/Kg, po; format: ADME; details: in vivo; procedure, shortened: as §2
[5] = Terminal half life in Sprague-Dawley rat at 50 mg/Kg, po; format: ADME; details: in vivo, read-out: beta t1/2 (converted); procedure, shortened: as §2
[6] = AUC in Sprague-Dawley rat at 50 mg/Kg, po; format: ADME; details: in vivo; procedure, shortened: as §2
Syrian golden hamster [7] = test: In vivo inhibition of CETP in high-fat fed syrian hamster model assessed as increase in plasma HDL-cholesterol level at 30 mg/kg, po administered once daily for 5 days measured 2 hrs post last dose relative to control; format: functional, Mesocricetus auratus; design: scale not given: the % may be the effect or the level left; procedure, shortened: as §1
Syrian golden hamster [8] = test: In vivo inhibition of CETP in high-fat fed syrian hamster model assessed as increase in plasma HDL-cholesterol level at 50 mg/kg, po administered once daily for 5 days measured 2 hrs post last dose relative to control; format: functional, Mesocricetus auratus; design: scale not given: the % may be the effect or the level left; procedure, shortened: as §1

SMILES | IC50 [1] [µM] | also measured
COc1ccc(C(C)C)cc1C1=C(CN(Cc2cc(C(F)(F)F)cc(C(F)(F)F)c2)c2ncc(N3CCC(C(=O)O)CC3)cn2)CC(C)(C)CC1 | 0.37 | 
COC(=O)N(CC1=C(c2cc(C(C)C)ccc2OC)CCC(C)(C)C1)Cc1cc(C(F)(F)F)cc(C(F)(F)F)c1 | 21 | 
COc1ccc(C(C)C)cc1C1=C(CN(Cc2cc(C(F)(F)F)cc(C(F)(F)F)c2)c2ncc(-c3cnn(C)c3)cn2)CC(C)(C)CC1 | 0.07 | Activity (Syrian golden hamster [2]): Dose-dependent effect; Cmax [3]: 0.697 µg/mL; Tmax [4]: 2.5 h; half-life [5]: 11.1 h; AUC [6]: 6.99 µg·h/mL; Activity (Syrian golden hamster [7]): 9.3%; Activity (Syrian golden hamster [8]): 27.9%
COc1ccc(C(C)C)cc1C1=C(CN(Cc2cc(C(F)(F)F)cc(C(F)(F)F)c2)C(=O)OCC(C)C)CC(C)(C)CC1 | > 50 | 
COc1ccc(C(C)C)cc1C1=C(CN(Cc2cc(C(F)(F)F)cc(C(F)(F)F)c2)c2ncc(-c3cnn(C)c3)cn2)CCCC1 | 0.93 | 
COc1ccc(C(C)C)cc1C1=C(CN(Cc2cc(C(F)(F)F)cc(C(F)(F)F)c2)c2ncc(N3CCN(C)CC3)cn2)CC(C)(C)CC1 | 2.07 | 
COc1ccc(C(C)C)cc1C1=C(CN(Cc2cc(C(F)(F)F)cc(C(F)(F)F)c2)C(=O)OCc2ccccc2)CC(C)(C)CC1 | > 50 | 
COc1ccc(C(C)C)cc1C1=C(CN(Cc2cc(C(F)(F)F)cc(C(F)(F)F)c2)c2ncc(-c3cnn(C)c3)cn2)CCc2ccccc21 | 0.22 | 
COc1ccc(C(C)C)cc1C1=C(CN(Cc2cc(C(F)(F)F)cc(C(F)(F)F)c2)c2ncc(-c3c(C)noc3C)cn2)CC(C)(C)CC1 | > 50 | 
COc1ccc(C(C)C)cc1C1=C(CN(Cc2cc(C(F)(F)F)cc(C(F)(F)F)c2)c2ncc(-c3cnn(C)c3)cn2)CCC1 | 2.76 | 
COc1ccc(C(C)C)cc1C1=C(CN(Cc2cc(C(F)(F)F)cc(C(F)(F)F)c2)c2ncc(N3CCNCC3)cn2)CC(C)(C)CC1 | 0.35 | 
COC(=O)COc1cnc(N(CC2=C(c3cc(C(C)C)ccc3OC)CCC(C)(C)C2)Cc2cc(C(F)(F)F)cc(C(F)(F)F)c2)nc1 | 0.91 | 
COc1ccc(C(C)C)cc1C1=C(CN(Cc2cc(C(F)(F)F)cc(C(F)(F)F)c2)c2ncc(OCCO)cn2)CC(C)(C)CC1 | 0.19 | 
COc1ccc(C(C)C)cc1C1=C(CN(Cc2cc(C(F)(F)F)cc(C(F)(F)F)c2)c2ncc(-c3cnn(C)c3)cn2)CC(C)CC1 (stereo unspecified) | 0.06 | 
COc1ccc(C(C)C)cc1C1=C(CN(Cc2cc(C(F)(F)F)cc(C(F)(F)F)c2)c2ncc(N3CCC(NC(C)=O)CC3)cn2)CC(C)(C)CC1 | 0.52 | 
COc1ccc(C(C)C)cc1C1=C(CN(Cc2cc(C(F)(F)F)cc(C(F)(F)F)c2)c2ncc(OCC(=O)O)cn2)CC(C)(C)CC1 | 0.36 | 
COCCOc1cnc(N(CC2=C(c3cc(C(C)C)ccc3OC)CCC(C)(C)C2)Cc2cc(C(F)(F)F)cc(C(F)(F)F)c2)nc1 | 0.42 | 
COc1ccc(C(C)C)cc1C1=C(CN(Cc2cc(C(F)(F)F)cc(C(F)(F)F)c2)c2ncc(-c3cccs3)cn2)CC(C)(C)CC1 | > 50 | 
COc1ccc(C(C)C)cc1C1=C(CN(Cc2cc(C(F)(F)F)cc(C(F)(F)F)c2)c2ncc(N3CCOCC3)cn2)CC(C)(C)CC1 | 0.86 | 
COc1ccc(C(C)C)cc1C1=C(CN(Cc2cc(C(F)(F)F)cc(C(F)(F)F)c2)c2ncc(N3CCC(N)CC3)cn2)CC(C)(C)CC1 | 0.17 | 
COc1cc(F)c(C(C)C)cc1-c1ccc(C(F)(F)F)cc1CN1C(=O)O[C@H](c2cc(C(F)(F)F)cc(C(F)(F)F)c2)[C@@H]1C |  | Activity (Syrian golden hamster [7]; Mesocricetus auratus): Active
COc1ccc(C(C)C)cc1C1=C(CN(Cc2cc(C(F)(F)F)cc(C(F)(F)F)c2)c2ncc(-c3cnn(C)c3)cn2)CC(C(C)(C)C)CC1 (stereo unspecified) | 0.07 | 
COc1ccc(C(C)C)cc1C1=C(CN(Cc2cc(C(F)(F)F)cc(C(F)(F)F)c2)c2ncc(OCCCC(=O)O)cn2)CC(C)(C)CC1 | 0.3 | 
CCC1CCC(c2cc(C(C)C)ccc2OC)=C(CN(Cc2cc(C(F)(F)F)cc(C(F)(F)F)c2)c2ncc(-c3cnn(C)c3)cn2)C1 (stereo unspecified) | 0.08 | 
COc1ccc(C(C)C)cc1C1=C(CN(Cc2cc(C(F)(F)F)cc(C(F)(F)F)c2)c2ncc(Br)cn2)CC(C)(C)CC1 | > 50 | 
COc1ccc(C(C)C)cc1C1=C(CN(Cc2cc(C(F)(F)F)cc(C(F)(F)F)c2)c2ncc(O)cn2)CC(C)(C)CC1 | 3.52 | 
COc1ccc(C(C)C)cc1C1=C(CN(Cc2cc(C(F)(F)F)cc(C(F)(F)F)c2)c2ncc(-c3cnn(C)c3)cn2)CCCCC1 | 1.62 | 
COc1ccc(C(C)C)cc1C1=C(CN(Cc2cc(C(F)(F)F)cc(C(F)(F)F)c2)c2ncc(-c3cnn(C)c3)cn2)c2ccccc2CC1 | 6.63 | 
COc1ccc(C(C)C)cc1C1=C(CN(Cc2cc(C(F)(F)F)cc(C(F)(F)F)c2)c2ncc(-c3ccnn3C)cn2)CC(C)(C)CC1 | > 50 | 
